# Test results from ChEMBL document CHEMBL3526035, “Role of the intestinal peptide transporter PEPT1 in oseltamivir absorption: in vitro and in vivo studies” (Drug Metab Dispos, 2012).
# Columns and labels:
# [1] = Terminal half life in healthy human at 150 mg, po administered as single dose by HPLC-tandem mass spectrometry under fasting conditions; format: ADME, organism-based; details: in vivo, read-out: beta t1/2 (converted)
# Outline: (§1)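 Open-label crossover food-effect study in 18 healthy volunteers (9 male, 9 female, mean age 26). Each received a single 150 mg oral dose of the marketed formulation, once fasting from midnight and once after a high-fat, high-calorie breakfast, separated by a 7–10 day washout. Plasma and urine were collected over 0–72 h and assayed by HPLC-MS/MS for oseltamivir and carboxylate.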
# [2] = Tmax in adult fed Sprague-Dawley rat at 30 mg/kg, po administered as solution in bovine milk by HPLC-tandem mass spectrometry; format: ADME, organism-based; parameters: dose 30 mg/kg, route oral; details: in vivo
# Outline: (§2)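 Cannulated adult male Sprague-Dawley rats with chow ad libitum, 3 per vehicle, were given oral 30 mg/kg (10 ml/kg). Plasma analysis was by HPLC-MS/MS, with Tmax taken graphically from concentration-time profiles.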
# [3] = Cmax in adult fasted Sprague-Dawley rat at 30 mg/kg, po administered as water solution by HPLC-tandem mass spectrometry; format: ADME, organism-based; parameters: dose 30 mg/kg, route oral; details: in vivo
# Outline: (§3)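 Adult cannulated Sprague-Dawley rats, fasted (from 6 h predose) or fed, dosed orally at 30 mg/kg (10 ml/kg), 3 per group. Serial jugular plasma with dichlorvos stabilisation, measured by LC-MS/MS. Cmax read graphically from the concentration-time profile.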
# [4] = Renal clearance in healthy human at 150 mg, po administered as single dose by HPLC-tandem mass spectrometry under fed conditions; format: ADME, organism-based, Kidney; details: in vivo; outline: as §1
# [5] = Cmax in adult fasted Sprague-Dawley rat at 30 mg/kg, po administered as solution in bovine milk by HPLC-tandem mass spectrometry; format: ADME, organism-based; parameters: dose 30 mg/kg, route oral; details: in vivo; outline: as §3
# [6] = AUC(0 to 5 hrs) in juvenile fasted Sprague-Dawley rat at 30 mg/kg, po administered as 125 mM aqueous Gly-Sar solution by HPLC-tandem mass spectrometry; format: ADME, organism-based; parameters: time < 5 hr, dose 30 mg/kg, route oral; details: plasma
# Outline: (§4)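 7-day-old Sprague-Dawley pups (9.7-18.9 g, both sexes), 15 per group. Given 30 mg/kg by oral gavage (10 ml/kg); breast-fed pups stayed with dams, fasted pups were removed 8 h before dosing. Blood taken by cardiac puncture under isoflurane at 0.25, 0.5, 1, 2 and 5 h, n=3 per time point (composite design). Dichlorvos-treated plasma assayed by LC-MS/MS; AUC0-5h by noncompartmental analysis.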
# [7] = Cmax in adult fed Sprague-Dawley rat at 30 mg/kg, po administered as solution in bovine milk by HPLC-tandem mass spectrometry; format: ADME, organism-based; parameters: dose 30 mg/kg, route oral; details: in vivo; outline: as §3
# [8] = Drug uptake in CHOK1 cells by HPLC coupled with radiodetection analysis in presence of KH and Hanks' balanced salt solution; format: ADME, cell-based, Cricetulus griseus; details: chinese hamster, cho-k1
# [9] = Tmax in healthy human at 150 mg, po administered as single dose by HPLC-tandem mass spectrometry under fed conditions; format: ADME, organism-based; details: in vivo; outline: as §1
# [10] = Tmax in healthy human at 150 mg, po administered as single dose by HPLC-tandem mass spectrometry under fasting conditions; format: ADME, organism-based; details: in vivo; outline: as §1
# [11] = AUC(0 to 5 hrs) in juvenile fasted Sprague-Dawley rat at 30 mg/kg, po administered as water solution by HPLC-tandem mass spectrometry; format: ADME, organism-based; parameters: time < 5 hr, dose 30 mg/kg, route oral; details: plasma; outline: as §4
# [12] = Cmax in adult fed Sprague-Dawley rat at 30 mg/kg, po administered as 125 mM aqueous Gly-Sar solution by HPLC-tandem mass spectrometry; format: ADME, organism-based; parameters: dose 30 mg/kg, route oral; details: in vivo; outline: as §3
# [13] = Cmax in adult fasted Sprague-Dawley rat at 30 mg/kg, po administered as 125 mM aqueous Gly-Sar solution by HPLC-tandem mass spectrometry; format: ADME, organism-based; parameters: dose 30 mg/kg, route oral; details: in vivo; outline: as §3
# [14] = AUC(0 to infinity) in healthy human at 150 mg, po administered as single dose by HPLC-tandem mass spectrometry under fed conditions; format: ADME, organism-based; parameters: dose 150 mg, time infinity, route oral; details: plasma
# Outline: (§5)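 Open-label crossover in 18 healthy volunteers (9 male, 9 female, mean age 26). Each received marketed oseltamivir 150 mg orally, once fasted from midnight and once after a high-fat, high-calorie breakfast, with a 7-10 day washout. Plasma and urine collected over 0-72 h and analysed by HPLC-MS/MS. AUC and Cmax compared after log transformation.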
# [15] = AUC(0 to infinity) in healthy human at 150 mg, po administered as single dose by HPLC-tandem mass spectrometry under fasting conditions; format: ADME, organism-based; parameters: dose 150 mg, route oral, time infinity; details: plasma; outline: as §5
# [16] = Drug uptake in CHOK1 cells incubated for 30s to 15 mins by HPLC coupled with radiodetection analysis; format: ADME, cell-based, Cricetulus griseus; details: chinese hamster, cho-k1, 0.25 h
# Outline: (§6)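 Accumulation of [14C]oseltamivir or its carboxylate in CHO-PEPT1 versus CHO-K1 cells. Conditions varied: KH buffer (with MES) or Hanks' balanced salt solution, pH 5 or 6 readjusted after substrate addition, 30 s to 15 min at 37°C. Uptake was quenched with ice-cold PBS-BSA, followed by Triton X-100 lysis, scintillation counting, and BCA protein normalization. HPLC-radiodetection checked ester stability.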
# [17] = AUC(0 to 24 hrs) in adult fed Sprague-Dawley rat at 30 mg/kg, po administered as 125 mM aqueous Gly-Sar solution by HPLC-tandem mass spectrometry; format: ADME, organism-based; parameters: time < 24 hr, dose 30 mg/kg, route oral; details: plasma
# Outline: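 Sprague-Dawley males, 7-8 weeks, 243-283 g, jugular-cannulated, 3 days' recovery; fed (chow ad libitum). Single oral dose of 30 mg/kg (free base) at 10 ml/kg; 3 rats/group. Jugular blood taken at 0.25-24 h into K2EDTA with dichlorvos, kept on ice. Plasma analysed by validated LC-MS/MS (0.1-500 μg/l). Noncompartmental analysis; AUC by linear trapezoid, AUC0-∞ extrapolated using λz.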
# [18] = Drug uptake in CHOK1 cells expressing human PEPT1 at pH 5 by HPLC coupled with radiodetection analysis; format: ADME, cell-based, Cricetulus griseus; details: chinese hamster, cho-k1, pH 5; outline: as §6
# [19] = Drug uptake in CHOK1 cells at 5 to 100 uM after 10 mins by HPLC coupled with radiodetection analysis; format: ADME, cell-based, Cricetulus griseus; details: chinese hamster, cho-k1, 10 min
# [20] = Drug uptake in CHOK1 cells expressing human PEPT1 incubated for 30s to 15 mins by HPLC coupled with radiodetection analysis; format: ADME, cell-based, Cricetulus griseus; details: chinese hamster, cho-k1, 0.25 h; outline: as §6
# [21] = Tmax in adult fed Sprague-Dawley rat at 30 mg/kg, po administered as water solution by HPLC-tandem mass spectrometry; format: ADME, organism-based; parameters: dose 30 mg/kg, route oral; details: in vivo; outline: as §2
# [22] = AUC(0 to 24 hrs) in healthy human at 150 mg, po administered as single dose by HPLC-tandem mass spectrometry under fed conditions; format: ADME, organism-based; parameters: time < 24 hr, dose 150 mg, route oral; details: plasma; outline: as §5
# [23] = Tmax in adult fasted Sprague-Dawley rat at 30 mg/kg, po administered as 125 mM aqueous Gly-Sar solution by HPLC-tandem mass spectrometry; format: ADME, organism-based; parameters: dose 30 mg/kg, route oral; details: in vivo
# Outline: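 Male Sprague-Dawley rats (7–8 weeks, 243–283 g) had jugular-vein cannulas and 3 days' recovery. Fasting ran from 6 h predose through the 6 h study. Three rats per vehicle received 30 mg/kg oral (10 ml/kg). Blood was sampled 0.25–6 h into K2EDTA tubes with dichlorvos. Plasma was assayed by HPLC-MS/MS (0.1–500 µg/l). Tmax was read graphically (noncompartmental).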
# [24] = Drug uptake in CHOK1 cells expressing human PEPT1 by HPLC coupled with radiodetection analysis in presence of KH and Hanks' balanced salt solution; format: ADME, cell-based, Cricetulus griseus; details: chinese hamster, cho-k1; outline: as §6
half-life [1],Tmax [2],Cmax [3],CL renal [4],Cmax [5],AUC(0-t) at 5 h [6],Cmax [7],Drug uptake [8],Tmax [9],Tmax [10],AUC(0-t) at 5 h [11],Cmax [12],Cmax [13],AUC(0-inf) [14],AUC(0-inf) [15],Drug uptake [16],AUC(0-t) at 24 h [17],Drug uptake [18],Drug uptake [19],Drug uptake [20],Compound,further results
412 min,45 min,2290 ng/mL,218 mL/min,1630 ng/mL,10900 ng·h/mL,1310 ng/mL,Active,325 min,262 min,12100 ng·h/mL,693 ng/mL,2560 ng/mL,6070 ng·h/mL,6220 ng·h/mL,Active,4860 ng·h/mL,Active,Active,Active,CCC(CC)O[C@@H]1C=C(C(=O)O)C[C@H](N)[C@H]1NC(C)=O [OSELTAMIVIR CARBOXYLATE],Tmax [21]: 45 min; AUC(0-t) at 24 h [22]: 5060 ng·h/mL; Tmax [23]: 70.2 min; Drug uptake [24]: Active
96.6 min,24.6 min,1690 ng/mL,385 mL/min,1630 ng/mL,27100 ng·h/mL,1430 ng/mL,Active,124 min,48.4 min,29500 ng·h/mL,926 ng/mL,2070 ng/mL,287 ng·h/mL,244 ng·h/mL,Active,2830 ng·h/mL,Active,Active,Active,CCOC(=O)C1=C[C@@H](OC(CC)CC)[C@H](NC(C)=O)[C@@H](N)C1 [OSELTAMIVIR],Tmax [21]: 24.6 min; AUC(0-t) at 24 h [22]: 280 ng·h/mL; Tmax [23]: 15 min; Drug uptake [24]: Active
